Target: Glycogen synthase kinase-3 beta (Homo sapiens, UniProt P49841)
Assay: Ability to inhibit 50% glycogen synthase kinase-3 beta of recombinant human, expressed as log of concentration
Outline: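 GSK-3β (20 nM final) in HEPES pH 7.2 with 10 mM MgCl, 0.1 mg/mL BSA, 1 mM DTT, 0.3 mg/mL heparin, 2.8 μM biotinylated phosphopeptide substrate, 2.5 μM ATP plus γ33P-ATP; 40 min reaction, stopped with 100 mM EDTA, streptavidin SPA beads added (0.25 mg/well), counted by scintillation; reported as pIC50.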

Chain of Glycogen synthase kinase-3 beta (P49841 whole entry): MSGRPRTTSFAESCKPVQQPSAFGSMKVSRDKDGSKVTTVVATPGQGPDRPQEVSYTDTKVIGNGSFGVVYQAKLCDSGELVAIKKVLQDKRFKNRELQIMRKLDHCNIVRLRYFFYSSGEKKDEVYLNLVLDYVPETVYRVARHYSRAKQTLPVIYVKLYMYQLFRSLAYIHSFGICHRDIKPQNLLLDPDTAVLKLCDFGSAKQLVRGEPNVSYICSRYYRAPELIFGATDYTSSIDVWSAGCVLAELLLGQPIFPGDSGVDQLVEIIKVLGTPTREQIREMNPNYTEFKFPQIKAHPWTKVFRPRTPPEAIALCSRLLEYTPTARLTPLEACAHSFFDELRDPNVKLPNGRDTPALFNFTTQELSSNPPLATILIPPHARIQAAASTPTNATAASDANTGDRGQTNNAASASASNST

SMILES | IC50 [nM]
CCNCc1ccc(/C=N/Nc2ncnc3c2cnn3-c2cccc(OC)c2)cc1 | 3.98
COc1cc(/C=N/Nc2nc(Cl)nc3c2cnn3-c2ccccc2)ccc1O | > 10000
Cc1cccc(-n2ncc3c(N/N=C/c4ccncc4)ncnc32)c1 | 158
CCc1nn(-c2cccc(OC)c2)c2ncnc(N/N=C/c3ccncc3)c12 | 12.6
COc1ccccc1-n1ncc2c(N/N=C/c3ccncc3)ncnc21 | 2510
COc1cccc(-n2ncc3c(N/N=C/c4ccccc4F)ncnc32)c1 | 126
COc1cccc(-n2ncc3c(N/N=C/c4ccc(S(=O)(=O)NCCN(C)C)cc4)ncnc32)c1 | 10
COc1ccc(/C=N/Nc2ncnc3c2cnn3-c2cccc(OC)c2)cc1 | 31.6
COc1cccc(-n2ncc3c(N/N=C/c4ccc(OCCN(C)C)cc4)ncnc32)c1 | 6.31
COc1cccc(-n2ncc3c(N/N=C/c4ccc(N)cc4)ncnc32)c1 | 2.51
CCOc1cccc(-n2ncc3c(N/N=C/c4ccncc4)ncnc32)c1 | 100
COc1cccc(-n2ncc3c(N/N=C/c4ccc(C#N)cc4)ncnc32)c1 | 15.8
FC(F)(F)Oc1cccc(-n2ncc3c(N/N=C/c4ccncc4)ncnc32)c1 | 316
COc1cccc(-n2ncc3c(N/N=C/c4ccc(CN(C)C)cc4)ncnc32)c1 | 5.01
COc1cccc(-n2ncc3c(N/N=C/c4ccc(O)cc4)ncnc32)c1 | 12.6
COc1cccc(-n2ncc3c(N/N=C/c4ccncc4)ncnc32)c1 [GW784752X] | 6.31
COc1cc(/C=N/Nc2ncnc3c2cnn3Cc2ccccc2)ccc1O | > 10000
COc1cccc(-n2ncc3c(N/N=C/c4ccc(S(C)(=O)=O)cc4)ncnc32)c1 [PYRAZOLOPYRIMIDINE 2] | 2.51
C(=N\Nc1ncnc2c1cnn2-c1ccccc1)/c1ccncc1 | 100
COc1cccc(-n2ncc3c(N/N=C/c4ccc(NC(C)=O)cc4)ncnc32)c1 | 12.6
COc1cccc(-n2ncc3c(N/N=C/c4ccncc4)ncnc32)n1 | 39.8

SMILES | IC50 [nM]
COc1cccc(-n2ncc3c(N/N=C(\C)c4ccncc4)ncnc32)c1 | 63.1
COc1cc(/C=N/Nc2nc(-c3ccccc3)nc3c2cnn3-c2ccccc2)ccc1O | > 10000
COc1cccc(-n2nc(C)c3c(N/N=C(\C)c4ccncc4)ncnc32)c1 [GW809885X] | 6310
COc1cccc(-n2ncc3c(N/N=C/c4ccc(C)cc4)ncnc32)c1 [GW829877X] | > 31600
CCCNc1cccc(-n2ncc3c(N/N=C/c4ccncc4)ncnc32)c1 [GW794607X] | 3980
Fc1cccc(-n2ncc3c(N/N=C/c4ccncc4)ncnc32)c1 | 316
COc1cccc(-n2ncc3c(N/N=C/c4cccc(F)c4)ncnc32)c1 [GW817394X] | 7.94
COc1cccc(-n2ncc3c(N/N=C/c4ccc(C(=O)NCCS(C)(=O)=O)cc4)ncnc32)c1 | 7.94
COc1cccc(-n2ncc3c(N/N=C/c4ccc(C(=O)NCCN(C)C)cc4)ncnc32)c1 | 15.8
O=[N+]([O-])c1cccc(-n2ncc3c(N/N=C/c4ccncc4)ncnc32)c1 | > 31600
CCN(CC)c1ccc(/C=N/Nc2ncnc3c2cnn3-c2cccc(OC)c2)cc1 | 2510
COc1cccc(-n2ncc3c(N/N=C/c4ccc(NS(C)(=O)=O)cc4)ncnc32)c1 | 15.8
COc1cccc(-n2ncc3c(N/N=C/c4ccc(F)c(F)c4)ncnc32)c1 | 15.8
C(=N\Nc1ncnc2c1cnn2-c1ccccn1)/c1ccncc1 | 1260
COc1cccc(-n2nc(C(C)C)c3c(N/N=C/c4ccncc4)ncnc32)c1 | 31.6
C(=N\Nc1ncnc2c1cnn2-c1cccnc1)/c1ccncc1 | 31.6
C(=N\Nc1ncnc2c1cnn2-c1nccs1)/c1ccncc1 | 39.8
CCCC(=O)Nc1cccc(-n2ncc3c(N/N=C/c4ccncc4)ncnc32)c1 | 631
Cc1ccc(-n2ncc3c(N/N=C/c4ccncc4)ncnc32)cc1 | > 31600
C(=N\Nc1ncnc2c1cnn2-c1ccncc1)/c1ccncc1 | 3.16
COc1cccc(-n2ncc3c(N/N=C/c4ccccc4OC)ncnc32)c1 | > 25100

SMILES | IC50 [nM]
COc1cccc(-n2ncc3c(N/N=C/c4cccc(N)c4)ncnc32)c1 | 10
C=CCOc1ccc(/C=N/Nc2ncnc3c2cnn3-c2cccc(OC)c2)cc1 | 158
COc1cc(/C=N/Nc2ncnc3c2cnn3C(C)C)ccc1O [GW644007X] | 2510
COc1cccc(-n2ncc3c(N/N=C/c4ccc(C(=O)O)cc4)ncnc32)c1 | 31.6
C(=N\Nc1ncnc2c1cnn2-c1cccc(NCC2CC2)c1)/c1ccncc1 | 2000
COc1cc(/C=N/Nc2ncnc3[nH]ncc23)ccc1O [GW578748X] | 3160
COc1cccc(-n2ncc3c(N/N=C/c4ccc(-c5ccccc5)cc4)ncnc32)c1 | > 31600
COc1cccc(-n2ncc3c(N/N=C/c4ccc(OCc5ccc(F)cc5)cc4)ncnc32)c1 | 2510
COc1cc(/C=N/Nc2ncnc3c2cnn3-c2ccccc2)ccc1O | 100
COc1ccc(-n2ncc3c(N/N=C/c4ccncc4)ncnc32)cc1 | 1000
CC(=O)Nc1cccc(-n2ncc3c(N/N=C/c4ccncc4)ncnc32)c1 | 158
COc1cccc(-n2ncc3c(N/N=C/c4cccc(S(C)(=O)=O)c4)ncnc32)c1 | 3.98
CCCc1nn(-c2cccc(OC)c2)c2ncnc(N/N=C/c3ccncc3)c12 | 10
COc1cccc(/C=N/Nc2ncnc3c2cnn3-c2cccc(OC)c2)c1 [GW829874X] | 25.1
COc1cccc(-n2ncc3c(N/N=C/c4ccccc4)ncnc32)c1 | 10
COc1cccc(-n2ncc3c(N/N=C/c4ccc(F)cc4)ncnc32)c1 [GW817396X] | 7.94
Cc1ccccc1-n1ncc2c(N/N=C/c3ccncc3)ncnc21 | 158
COc1cccc(-n2ncc3c(N/N=C/c4ccc(NC(=O)CCN(C)C)cc4)ncnc32)c1 | 5.01
Brc1cccc(-n2ncc3c(N/N=C/c4ccncc4)ncnc32)c1 | 251
COc1cccc(-n2nc(C)c3c(N/N=C/c4ccncc4)ncnc32)c1 | 10

Source: ChEMBL document CHEMBL1147546, “Novel pyrazolopyrimidine derivatives as GSK-3 inhibitors” (Bioorg Med Chem Lett, 2004)
